Tests used:
[1] = tested on: MS2 coat protein; experiment: apparent Kd, MS2 coat protein; higher = weaker binding; RNA-MaP array; tryptophan 2.4 mM where present
Summary of the method: (§1)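 On Illumina sequencing-chip clusters, designs were transcribed by stalled E. coli RNA polymerase and titrated with SNAP-549-labelled MS2 coat protein (0.7 or 1.5 nM, doubling to 3 µM), without and then with constant ligand, in 100 mM Tris-HCl pH 7.5, 80 mM KCl, 4 mM MgCl2, BSA, DTT, yeast tRNA and Tween-20. Apparent Kd is the median of filtered per-cluster curve fits to green signal normalised to red-channel RNA signal and control-cluster median Fmax.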

[2] = tested on: MS2 coat protein; experiment: apparent Kd, MS2 coat protein; higher = weaker binding; RNA-MaP array; theophylline 2 mM where present
Summary of the method: as §1

[3] = designed as: ON switch for tryptophan, no ligand
[4] = ligand present: tryptophan, designed as: ON switch for tryptophan
[5] = designed as: OFF switch for tryptophan, no ligand
[6] = ligand present: tryptophan, designed as: OFF switch for tryptophan
[7] = designed as: ON switch for theophylline, no ligand
[8] = ligand present: theophylline, designed as: ON switch for theophylline
[9] = designed as: OFF switch for theophylline, no ligand
[10] = ligand present: theophylline, designed as: OFF switch for theophylline

Sequence	apparent Kd [1, 3]	apparent Kd [1, 4]	apparent Kd [1, 5]	apparent Kd [1, 6]	also measured
CGAUAUAAGACGGCCGCCACUAUUAUGUAACAAAAUAAACAUGAGGAUCACCCAUGUACAUGGGAUAGGACCGGGUCCAAUAACG	112 nM	58.2 nM	–	–	–
AGCACUGUGACGGCCGCCACUACAUAUAGGGUGGUCAGGCCCAUAAUACAUGAGGAUCACCCAUGUAGGACCGGGUCUCAGUGCA	–	–	16.8 nM	12.1 nM	–
GGGCGCGUGGACUGGCGUGCUCCGCUCCGUCGAGGACCGGUACGGCCGCCACUCGACAUGAGGAUCACCCAUGUGUGAGCUCGCG	–	–	152 nM	474 nM	–
AUAACAUGAGGAUCACCCAUGUAUUGGUUACGAGGACCGGUACGGCCGCCACUCGUAUUUUGGUGGUAUUUUGUAUAUAUGAUAA	26.8 nM	26.3 nM	–	–	–
CUACAUUUGUAGAAACCGGUCACCAUUACUCGAGGACCGGUACGGCCGCCACUCGUGUCAUGUGAUACAUGAGGAUCACCCAUGU	22 nM	23.1 nM	–	–	–
CAAAUAAGAACAAACAAAUAACGGUUUUCGCGAGGACCGGUACGGCCGCCACUCGUGUGAAAUAACACAUGAGGAUCACCCAUGU	36.1 nM	20.6 nM	–	–	–
GGUUACUCUACGGCCGCCACUGUAAUGUAAAGAUACCUGUACAUGACAUGAGGAUCACCCAUGUACAGGACCGGGUAGUGUAACC	237 nM	48.1 nM	–	–	–
AAUGUAUGGCACAUGAGGAUCACCCAUGUGCGAGGACCGGUACGGCCGCCACUCGGUCGGUGGUUAAUGAAGCUAUACAUUAAUG	–	–	40 nM	57.7 nM	–
AGUCUGGACUCGGCCGCCACUCGUGAUGCUUUGGCACAUGAGGAUCACCCAUGUGGUCGGCCUUAGAGGACCGGGAGUACCAGUC	56.1 nM	13.7 nM	–	–	–
UAAUGCAGGUCGGCCGCCACUACACACAUGAGGAUCACCCAUGUAGUUACUGGGUGAAGUGGCAGUAGGACCGGGACCUGCAUAA	419 nM	516 nM	–	–	–
AUAACAUGAGGAUCACCCAUGUAUUGGUAACGAGGACCGGUACGGCCGCCACUCGAAUUUUGGUGGUAUAAUAUAUAUAUGAUUA	21 nM	20.6 nM	–	–	–
AGCGUUCGGUUUAUGCCGGACAAUGGGUGACGAGGACCGGUACGGCCGCCACUCGGGCGCCCGGUUACAUGAGGAUCACCCAUGU	258 nM	30.1 nM	–	–	–
AACAUGAGCACGGCCGCCACUCCAUGAACAUGAGGAUCACCCAUACACAUGAGGAUCACCCAUGUGAGGACCGGGUGUCCAUGUG	–	–	13.3 nM	56.6 nM	–
AAUAAACAUGAGGAUCACCCAUGUAGGGUGCGAGGACCGGUACGGCCGCCACUCGGGUGAAAACAUGAGGAUCACCCAUGUUAAA	–	–	198 nM	420 nM	–
CUGUACAUCUCGGCCGCCACUGCAACAUGUACACAUGGACAUGUACAUGAGGAUCACCCAUGUGGCAGGACCGGGAGGUGUGCAG	192 nM	26.5 nM	–	–	–
CACGAAAGAUCGGCCGCCACUAAUCUAUGUGUACUAGCACAUGAGGAUCACCCAUGUUCUUGCGUUAGGACCGGGAUUGAGCGUG	–	–	22.2 nM	18.8 nM	–
CCUAUGCAGUCGGCCGCCACUGAACAUGAGGAUCACCCAUGUUAUUAUAAAUAUGGUCCUAAAAUCAGGACCGGGACUGUAUAGG	–	–	68 nM	228 nM	–
GGAUUAGAGGCGGCCGCCACUGGAACAUGAGGAUCACCCAUGUAGUGCAUGUAAUUAACCUCGAUCAGGACCGGGCCGAUAGUCA	–	–	59.9 nM	103 nM	–
UCAUAAGUACCGGUCCUCAGAUCCUCAUGACGAGGACCGGUACGGCCGCCACUCGAAACAUGAGGAUCACCCAUGUAAUAAUACU	–	–	24.1 nM	23.6 nM	–
AUAUAUACAUGAGGAUCACCCAUGUUAUUUCGAGGACCGGUACGGCCGCCACUCGAUAGAGUAGAAGUAAAUUUUGAUUCAUGUA	20.6 nM	18.1 nM	–	–	–

Sequence	apparent Kd [1, 3]	apparent Kd [1, 4]	apparent Kd [1, 5]	apparent Kd [1, 6]	also measured
UUAUAAGUACCGGUCCUCAGAUCCUCAUGACGAGGACCGGUACGGCCGCCACUCGAAACAUGAGGAUCACCCAUGUAAUAAUAUC	–	–	23.8 nM	24.7 nM	–
UCGGAGAAGUCGGCCGCCACUGAACUCUUGUUCUACAUGAGGAUCACCCAUGUUCCUUUGUUUAACAGGACCGGGACUUAUACGA	224 nM	96.3 nM	–	–	–
AUUCAUGGAAACAUGAGAUAUCCUACCGGUCGAGGACCGGUACGGCCGCCACUCGGUUGGUGGCACAUGAGGAUCACCCAUGUUA	291 nM	265 nM	–	–	–
UACUUGCUGACGGCCGCCACUAGAACAUGAGGAUCACCCAUGUAUCUAGUGGCAAUCCUCAUGACUAGGACCGGGUCAGCAAGAU	–	–	9.71 nM	9.56 nM	–
ACAGGUACGCCUAUUAAAAUAAAACACCUACGAGGACCGGUACGGCCGCCACUCGGGUGACAUGAGGAUCACCCAUGUGGCUAAA	394 nM	155 nM	–	–	–
AUUGUGAAGUCGGCCGCCACUGCAUAGUUUAACCACAUGUAACAUGAGGAUCACCCAUGUAAUGACAGGACCGGGACAAUAGUAA	28 nM	21.1 nM	–	–	–
GUAUAUUGAAAACAAUAUACAGUGGGUGAACGAGGACCGGUACGGCCGCCACUCGGACAUGAGGAUCACCCAUGUCCAUGUGAAA	–	–	17 nM	35.2 nM	–
AACGGUCGUACCGGAAUGAUCCUCAUGUAACGAGGACCGGUACGGCCGCCACUCGAUAACAUGAGGAUCACCCAUGUAAUAAUAA	–	–	12.9 nM	11 nM	–
AUACAUGAGGAUCACCCAUGUGAUGGCCGGCGAGGACCGGUACGGCCGCCACUCGUGAUCCGUCCUGAGAGCAAAGCCCUCAACA	82.1 nM	102 nM	–	–	–
GGCAAGCGAGACAUGAGGAUCACCCAUGUUCGAGGACCGGUACGGCCGCCACUCGGUGGACUCAUGGUAAAGCCGGUGAGCCAAA	34.6 nM	74.3 nM	–	–	–
AUGCAUAGCACGGCCGCCACUCAAAUUAAACAUGAGGAUCACCCAUGUAACAUGGAUAAAAUAAAGAGGACCGGGUGAAAUGCAA	28.3 nM	18.9 nM	–	–	–
UCCUCAUGGCAUGAUACCAGACCUAACAUGAGGAUCACCCAUGUAUCAGGCAAUUGUUACGUCCCUUGGCAGCAUGUAUGCCGAC	–	–	–	–	apparent Kd [2, 7]: 70.2 nM; apparent Kd [2, 8]: 138 nM
ACAUGAGGAUCACCCAUGUCAGGGCACGAUACCAGCUGAUCCGAUGGCCCUUGGCAGCGUGACGUGUGGUCAUGAGGAUCACCCG	–	–	–	–	apparent Kd [2, 7]: 189 nM; apparent Kd [2, 8]: 156 nM
UAUAUUGUGAUGGAUACCAGCAGAGAAAACGUUUAUCCUAACAUGAGGAUCACCCAUGUAUGCCCUUGGCAGCUGUUGUGAUAUA	–	–	–	–	apparent Kd [2, 9]: 71.4 nM; apparent Kd [2, 10]: 46.9 nM
ACAUGAGGAUCACCCAUGUGCCGUCUUGAUACCAGACCCGAAGUAGUCCCUUGGCAGCAACUACGUGACGGUCGCGCAUGUGUAG	–	–	–	–	apparent Kd [2, 9]: 19.8 nM; apparent Kd [2, 10]: 28.7 nM
UUUAUGGAGCUUUUAUUUACGAUUUCUGAUACCAGUGUUUCAUUUCACCCUUGGCAGCAGUGACAUGAGGAUCACCCAUGUAAUA	–	–	–	–	apparent Kd [2, 7]: 28 nM; apparent Kd [2, 8]: 22.3 nM
UUUACAUGAGGAUCACCCAUGUGCCAUGAUACCAGACAUGAAAAUGUCCCUUGGCAGCAUGAAUGAUUCAUAGGAUAAUUAUGGG	–	–	–	–	apparent Kd [2, 7]: 99.2 nM; apparent Kd [2, 8]: 98.8 nM
CGGUUUGUGAUGGAUACCAGCAGAGAAAACGUUUAUCCUAACAUGAGGAUCACCCAUGUAUGCCCUUGGCAGCUGUUGUGGGCUG	–	–	–	–	apparent Kd [2, 9]: 44.7 nM; apparent Kd [2, 10]: 45.6 nM
CUCUUCCGGAAGGAUACCAGCUACAUGAGGAUCACCCAUGUAGGAGCGGGUUUCUAAUGUAGCCCUUGGCAGCCUUAGCCCGUCG	–	–	–	–	apparent Kd [2, 9]: 17.6 nM; apparent Kd [2, 10]: 60.7 nM
AGACAUGAGGAUCACCCAUGUAGCAUGGAUACCAGAUGUAGAUUAGUCCCUUGGCAGCUGUGGUAAAGUGAUGCAUUGCUCCUAG	–	–	–	–	apparent Kd [2, 9]: 49.2 nM; apparent Kd [2, 10]: 47.4 nM
